≈ marks a conversion by molar mass, not a printed value.
Assays:
Staphylococcus aureus [1] = assay: Antibacterial activity against Staphylococcus aureus ATCC 6538 after 24 hrs by micro dilution method; type: functional; settings: ATCC 6538, 24 h
How it was run: (§1)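 Microdilution MIC in 96-well plates. Bacterial suspensions adjusted in sterile saline to 1.0 × 10^5 CFU/ml, giving 1.0 × 10^4 cfu per well in LB broth. Compounds tested at up to 1 mg/ml. Plates incubated 24 h. MIC taken as the lowest concentration with no visible growth under a binocular microscope. OD at 655 nm was also read against a blank and the positive control. Streptomycin and ampicillin were the positive controls.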

Bacillus cereus [2] = assay: Antibacterial activity against Bacillus cereus clinical isolate after 24 hrs by micro dilution method; type: functional; how it was run: as §1
Micrococcus flavus [3] = assay: Antibacterial activity against Micrococcus flavus ATCC 10240 after 24 hrs by micro dilution method; type: functional; settings: ATCC 10240, 24 h; how it was run: as §1
Listeria monocytogenes [4] = assay: Antibacterial activity against Listeria monocytogenes NCTC 7973 after 24 hrs by micro dilution method; type: functional; settings: NCTC 7973, 24 h; how it was run: as §1
Pseudomonas aeruginosa [5] = assay: Antibacterial activity against Pseudomonas aeruginosa ATCC 27853 after 24 hrs by micro dilution method; type: functional; settings: ATCC 27853, 24 h; how it was run: as §1
Enterobacter cloacae [6] = assay: Antibacterial activity against Enterobacter cloacae human isolate after 24 hrs by micro dilution method; type: functional; how it was run: as §1
Salmonella typhimurium [7] = assay: Antibacterial activity against Salmonella Typhimurium ATCC 13311 after 24 hrs by micro dilution method; type: functional, Salmonella enterica subsp. enterica serovar Typhimurium; settings: Salmonella enterica, ATCC 13311, 24 h; how it was run: as §1
Escherichia coli [8] = assay: Antibacterial activity against Escherichia coli ATCC 35210 after 24 hrs by micro dilution method; type: functional; settings: ATCC 35210, 24 h; how it was run: as §1
Staphylococcus aureus [9] = assay: Antibacterial activity against Staphylococcus aureus ATCC 6538 treated for 24 hrs followed by sub-cultivated for 72 hrs by micro dilution method; type: functional
How it was run: (§2)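 2 µl from each well was serially subcultured into 100 µl fresh broth per well and incubated a further 72 h. MBC is the lowest concentration with no visible growth, taken as 99.5% killing of the original inoculum. Streptomycin and ampicillin were the positive controls.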

Bacillus cereus [10] = assay: Antibacterial activity against Bacillus cereus clinical isolate treated for 24 hrs followed by sub-cultivated for 72 hrs by micro dilution method; type: functional; how it was run: as §2
Micrococcus flavus [11] = assay: Antibacterial activity against Micrococcus flavus ATCC 10240 treated for 24 hrs followed by sub-cultivated for 72 hrs by micro dilution method; type: functional; how it was run: as §2
Listeria monocytogenes [12] = assay: Antibacterial activity against Listeria monocytogenes NCTC 7973 treated for 24 hrs followed by sub-cultivated for 72 hrs by micro dilution method; type: functional; how it was run: as §2
Pseudomonas aeruginosa [13] = assay: Antibacterial activity against Pseudomonas aeruginosa ATCC 27853 treated for 24 hrs followed by sub-cultivated for 72 hrs by micro dilution method; type: functional; how it was run: as §2
Enterobacter cloacae [14] = assay: Antibacterial activity against Enterobacter cloacae human isolate treated for 24 hrs followed by sub-cultivated for 72 hrs by micro dilution method; type: functional; how it was run: as §2
Salmonella typhimurium [15] = assay: Antibacterial activity against Salmonella Typhimurium ATCC 13311 treated for 24 hrs followed by sub-cultivated for 72 hrs by micro dilution method; type: functional, Salmonella enterica subsp. enterica serovar Typhimurium; settings: Salmonella enterica; how it was run: as §2
Escherichia coli [16] = assay: Antibacterial activity against Escherichia coli ATCC 35210 treated for 24 hrs followed by sub-cultivated for 72 hrs by micro dilution method; type: functional; how it was run: as §2
Talaromyces funiculosus [17] = assay: Antifungal activity against Penicillium funiculosum ATCC 36839 after 72 hrs by serial dilution method; type: functional; settings: ATCC 36839, 72 h
How it was run: (§3)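 Modified microdilution MIC. Spores were washed from malt agar cultures with sterile 0.85% saline containing 0.1% Tween 80 and adjusted to about 1.0 × 10^5 per 100 µl well in malt broth. Compounds were dissolved in DMSO (1 mg/ml). Plates incubated 72 h at 28 °C. MIC is the lowest concentration with no visible growth under a binocular microscope. Bifonazole and ketoconazole were the references.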

Penicillium ochrochloron [18] = assay: Antifungal activity against Penicillium ochrochloron ATCC 9112 after 72 hrs by serial dilution method; type: functional; settings: ATCC 9112, 72 h; how it was run: as §3
Trichoderma viride [19] = assay: Antifungal activity against Trichoderma viride IAM 5061 after 72 hrs by serial dilution method; type: functional; settings: IAM 5061, 72 h; how it was run: as §3
Aspergillus fumigatus [20] = assay: Antifungal activity against Aspergillus fumigatus human isolate after 72 hrs by serial dilution method; type: functional; how it was run: as §3
Aspergillus niger [21] = assay: Antifungal activity against Aspergillus niger ATCC 6275 after 72 hrs by serial dilution method; type: functional; settings: ATCC 6275, 72 h; how it was run: as §3
Aspergillus flavus [22] = assay: Antifungal activity against Aspergillus flavus ATCC 9643 after 72 hrs by serial dilution method; type: functional; settings: ATCC 9643, 72 h; how it was run: as §3
Aspergillus versicolor [23] = assay: Antifungal activity against Aspergillus versicolor ATCC 11730 after 72 hrs by serial dilution method; type: functional; settings: ATCC 11730, 72 h; how it was run: as §3
Fulvia fulva [24] = assay: Antifungal activity against Fulvia fulva after 72 hrs by serial dilution method; type: functional; how it was run: as §3
Talaromyces funiculosus [25] = assay: Antifungal activity against Penicillium funiculosum ATCC 36839 treated for 72 hrs followed by sub-cultivated for 5 days by serial dilution method; type: functional
How it was run: (§4)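 MFC obtained after the 72 h, 28 °C malt-broth microdilution (spore inoculum about 1.0 × 10^5 per well, compounds from 1 mg/ml DMSO). 2 µl was serially subcultured into 100 µl broth per well and incubated a further 5 days at 28 °C. MFC is the lowest concentration with no visible growth, taken as 99.5% killing of the original inoculum.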

Penicillium ochrochloron [26] = assay: Antifungal activity against Penicillium ochrochloron ATCC 9112 treated for 72 hrs followed by sub-cultivated for 5 days by serial dilution method; type: functional; how it was run: as §4
Trichoderma viride [27] = assay: Antifungal activity against Trichoderma viride IAM 5061 treated for 72 hrs followed by sub-cultivated for 5 days by serial dilution method; type: functional; how it was run: as §4
Aspergillus fumigatus [28] = assay: Antifungal activity against Aspergillus fumigatus human isolate treated for 72 hrs followed by sub-cultivated for 5 days by serial dilution method; type: functional; how it was run: as §4
Aspergillus niger [29] = assay: Antifungal activity against Aspergillus niger ATCC 6275 treated for 72 hrs followed by sub-cultivated for 5 days by serial dilution method; type: functional; how it was run: as §4
Aspergillus flavus [30] = assay: Antifungal activity against Aspergillus flavus ATCC 9643 treated for 72 hrs followed by sub-cultivated for 5 days by serial dilution method; type: functional; how it was run: as §4
Aspergillus versicolor [31] = assay: Antifungal activity against Aspergillus versicolor ATCC 11730 treated for 72 hrs followed by sub-cultivated for 5 days by serial dilution method; type: functional; how it was run: as §4
Fulvia fulva [32] = assay: Antifungal activity against Fulvia fulva treated for 72 hrs followed by sub-cultivated for 5 days by serial dilution method; type: functional; how it was run: as §4

MIC (Staphylococcus aureus [1]) [µM] | MIC (Bacillus cereus [2]) [µM] | MIC (Micrococcus flavus [3]) [µM] | MIC (Listeria monocytogenes [4]) [µM] | MIC (Pseudomonas aeruginosa [5]) [µM] | MIC (Enterobacter cloacae [6]) [µM] | MIC (Salmonella typhimurium [7]) [µM] | MIC (Escherichia coli [8]) [µM] | MIC (Talaromyces funiculosus [17]) [µM] | MIC (Penicillium ochrochloron [18]) [µM] | MIC (Trichoderma viride [19]) [µM] | MIC (Aspergillus fumigatus [20]) [µM] | SMILES | MBC (Staphylococcus aureus [9]) [µM] | MBC (Bacillus cereus [10]) [µM] | MBC (Micrococcus flavus [11]) [µM] | MBC (Listeria monocytogenes [12]) [µM] | MBC (Pseudomonas aeruginosa [13]) [µM] | MBC (Enterobacter cloacae [14]) [µM] | MBC (Salmonella typhimurium [15]) [µM] | MBC (Escherichia coli [16]) [µM] | other results
250 (≈ 99.6 µg/mL) | 250 (≈ 99.6 µg/mL) | 250 (≈ 99.6 µg/mL) | 250 (≈ 99.6 µg/mL) | 130 (≈ 51.8 µg/mL) | 630 (≈ 251 µg/mL) | 130 (≈ 51.8 µg/mL) | 630 (≈ 251 µg/mL) | 250 (≈ 99.6 µg/mL) | 250 (≈ 99.6 µg/mL) | 130 (≈ 51.8 µg/mL) | 130 (≈ 51.8 µg/mL) | CCCCNc1nnc(Cc2cc(OC)c(OC)cc2S(=O)(=O)N(C)C)o1 | 380 (≈ 151 µg/mL) | 250 (≈ 99.6 µg/mL) | 500 (≈ 199 µg/mL) | 750 (≈ 299 µg/mL) | 250 (≈ 99.6 µg/mL) | 750 (≈ 299 µg/mL) | 250 (≈ 99.6 µg/mL) | 630 (≈ 251 µg/mL) | MIC (Aspergillus niger [21]): 250 µM (≈ 99.6 µg/mL); MIC (Aspergillus flavus [22]): 250 µM (≈ 99.6 µg/mL); MIC (Aspergillus versicolor [23]): 250 µM (≈ 99.6 µg/mL); MIC (Fulvia fulva [24]): 130 µM (≈ 51.8 µg/mL); MFC (Talaromyces funiculosus [25]): 500 µM (≈ 199 µg/mL); MFC (Penicillium ochrochloron [26]): 750 µM (≈ 299 µg/mL); MFC (Trichoderma viride [27]): 130 µM (≈ 51.8 µg/mL); MFC (Aspergillus fumigatus [28]): 250 µM (≈ 99.6 µg/mL); MFC (Aspergillus niger [29]): 750 µM (≈ 299 µg/mL); MFC (Aspergillus flavus [30]): 750 µM (≈ 299 µg/mL); MFC (Aspergillus versicolor [31]): 750 µM (≈ 299 µg/mL); MFC (Fulvia fulva [32]): 250 µM (≈ 99.6 µg/mL)
250 (≈ 99.6 µg/mL) | 390 (≈ 155 µg/mL) | 250 (≈ 99.6 µg/mL) | 250 (≈ 99.6 µg/mL) | 390 (≈ 155 µg/mL) | 630 (≈ 251 µg/mL) | 130 (≈ 51.8 µg/mL) | 390 (≈ 155 µg/mL) | 130 (≈ 51.8 µg/mL) | 130 (≈ 51.8 µg/mL) | 60 (≈ 23.9 µg/mL) | 130 (≈ 51.8 µg/mL) | COc1cc(Cc2nnc(NC(C)(C)C)o2)c(S(=O)(=O)N(C)C)cc1OC | 500 (≈ 199 µg/mL) | 390 (≈ 155 µg/mL) | 500 (≈ 199 µg/mL) | 390 (≈ 155 µg/mL) | 390 (≈ 155 µg/mL) | 630 (≈ 251 µg/mL) | 250 (≈ 99.6 µg/mL) | 390 (≈ 155 µg/mL) | MIC (Aspergillus niger [21]): 250 µM (≈ 99.6 µg/mL); MIC (Aspergillus flavus [22]): 130 µM (≈ 51.8 µg/mL); MIC (Aspergillus versicolor [23]): 130 µM (≈ 51.8 µg/mL); MIC (Fulvia fulva [24]): 250 µM (≈ 99.6 µg/mL); MFC (Talaromyces funiculosus [25]): 250 µM (≈ 99.6 µg/mL); MFC (Penicillium ochrochloron [26]): 380 µM (≈ 151 µg/mL); MFC (Trichoderma viride [27]): 130 µM (≈ 51.8 µg/mL); MFC (Aspergillus fumigatus [28]): 250 µM (≈ 99.6 µg/mL); MFC (Aspergillus niger [29]): 380 µM (≈ 151 µg/mL); MFC (Aspergillus flavus [30]): 250 µM (≈ 99.6 µg/mL); MFC (Aspergillus versicolor [31]): 380 µM (≈ 151 µg/mL); MFC (Fulvia fulva [32]): 250 µM (≈ 99.6 µg/mL)

Reference: ChEMBL document CHEMBL1944580, “Synthesis of novel sulfonamide-1,2,4-triazoles, 1,3,4-thiadiazoles and 1,3,4-oxadiazoles, as potential antibacterial and antifungal agents. Biological evaluation and conformational analysis studies” (2012)
